Test results published in ChEMBL document CHEMBL1125138, “1,3-Dialkyl-3-acyltriazenes, a novel class of antineoplastic alkylating agents” (J Med Chem, 1990).

How the values were obtained:
A498 = test: Evaluated for the inhibitory concentration required to cause growth inhibition of A498Rem- renal cell line using the MTT Cytotoxicity Assay; type: functional, cell-based; details: Homo sapiens
Outline: (§1)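 MTT microculture tetrazolium growth assay on human cell lines and normal fibroblasts. Cells seeded at 1000 cells/well, with compound added 24 h after plating. Cultures then incubated a further 6 days at 37 °C before MTT read-out of growth versus untreated cells.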

A-427 = test: Evaluated for the inhibitory concentration required to cause growth inhibition of A427Mer- cell line of lung using the MTT Cytotoxicity Assay; type: functional, cell-based; details: Homo sapiens; outline: as §1
A704 = test: Evaluated for the inhibitory concentration required to cause growth inhibition of A704Rem- renal cell line using the MTT Cytotoxicity Assay; type: functional, cell-based; details: Homo sapiens; outline: as §1
A673 = test: Evaluated for the inhibitory concentration required to cause growth inhibition of A673Mer+ sarcoma cell line using the MTT Cytotoxicity Assay; type: functional, cell-based; details: Homo sapiens; outline: as §1
A 172 = test: Evaluated for the inhibitory concentration required to cause growth inhibition of A172Mer- cell line of central nervous system (CNS) using the MTT Cytotoxicity Assay; type: functional, cell-based; details: Homo sapiens; outline: as §1
CCD 19Lu = test: Evaluated for the inhibitory concentration required to cause growth inhibition of CCD-19Lu fibroblasts cell line using the MTT Cytotoxicity Assay; type: functional, cell-based; details: Homo sapiens; outline: as §1
DOD-1 = test: Evaluated for the inhibitory concentration required to cause growth inhibition of DOD-1 breast cell line using the MTT Cytotoxicity Assay; type: functional, cell-based; details: Homo sapiens; outline: as §1
NCI-H460 = test: Evaluated for the inhibitory concentration required to cause growth inhibition of H460 cell line of lung using the Microculture Tetrazolium (MTT) Cytotoxicity Assay; type: functional, cell-based; details: Homo sapiens; outline: as §1
NCI-H358 = test: Evaluated for the inhibitory concentration required to cause growth inhibition of H358M cell line of lung using the Microculture Tetrazolium (MTT) Cytotoxicity Assay; type: functional, cell-based; details: Homo sapiens; outline: as §1
NCI-H125 = test: Evaluated for the inhibitory concentration required to cause growth inhibition of H125 cell line of lung using the Microculture Tetrazolium (MTT) Cytotoxicity Assay; type: functional, cell-based; details: Homo sapiens; outline: as §1
NCI-H322M = test: Evaluated for the inhibitory concentration required to cause growth inhibition of H322M cell line of lung using the Microculture Tetrazolium (MTT) Cytotoxicity Assay; type: functional, cell-based; details: Homo sapiens; outline: as §1
NCI-H23 = test: Evaluated for the inhibitory concentration required to cause growth inhibition of H23 cell line of lung using the Microculture Tetrazolium (MTT) Cytotoxicity Assay; type: functional, cell-based; details: Homo sapiens; outline: as §1
LOX IMVI = test: Evaluated for the inhibitory concentration required to cause growth inhibition of LOX melanoma cell line using the MTT Cytotoxicity Assay; type: functional, cell-based; details: Homo sapiens; outline: as §1
MCF7 = test: Evaluated for the inhibitory concentration required to cause growth inhibition of MCF-7 breast cell line using the MTT Cytotoxicity Assay; type: functional, cell-based; details: Homo sapiens; outline: as §1
[1] = system: MAR BEL fibroblasts cell line; test: Evaluated for the inhibitory concentration required to cause growth inhibition of MAR BEL fibroblasts cell line using the MTT Cytotoxicity Assay; type: functional, cell-based; details: Homo sapiens; outline: as §1
NCI/ADR-RES = test: Evaluated for the inhibitory concentration required to cause growth inhibition of MCF-7ADR breast cell line using the MTT Cytotoxicity Assay; type: functional, cell-based; details: Homo sapiens; outline: as §1
Malme-3M = test: Evaluated for the inhibitory concentration required to cause growth inhibition of MALME-3M melanoma cell line using the MTT Cytotoxicity Assay; type: functional, cell-based; details: Homo sapiens; outline: as §1
OVCAR-4 = test: Evaluated for the inhibitory concentration required to cause growth inhibition of OVCAR-4 ovarian cell line using the MTT Cytotoxicity Assay; type: functional, cell-based; details: Homo sapiens; outline: as §1
OVCAR-3 = test: Evaluated for the inhibitory concentration required to cause growth inhibition of OVCAR-3 ovarian cell line using the MTT Cytotoxicity Assay; type: functional, cell-based; details: Homo sapiens; outline: as §1
P388 [2] = test: Evaluated in vivo for antineoplastic activity against P388 murine leukemia tumor […] after administering intra peritoneal injection at a dose of 13.12 mg/kg; type: functional, Mus musculus
Outline: (§2)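 P388 leukemia-bearing mice, run through the NCI Developmental Therapeutics Program. Compound given ip once daily on 5 consecutive days. Activity read out as % T/C.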

P388 [3] = test: Evaluated in vivo for antineoplastic activity against P388 murine leukemia tumor […] after administering intra peritoneal injection at a dose of 26.25 mg/kg; type: functional, Mus musculus; outline: as §2
P388 [4] = test: Evaluated in vivo for antineoplastic activity against P388 murine leukemia tumor […] after administering intra peritoneal injection at a dose of 52.5 mg/kg; type: functional, Mus musculus; outline: as §2
HOS-TE85 = test: Evaluated for the inhibitory concentration required to cause growth inhibition of TE85Mer+ sarcoma cell line using the MTT Cytotoxicity Assay; type: functional, cell-based; details: Homo sapiens; outline: as §1
TE-671 = test: Evaluated for the inhibitory concentration required to cause growth inhibition of TE-671 cell line of central nervous system (CNS)using the MTT Cytotoxicity Assay; type: functional, cell-based; details: Homo sapiens; outline: as §1
WiDr = test: Evaluated for the inhibitory concentration required to cause growth inhibition of WiDR colon cell line using the MTT Cytotoxicity Assay; type: functional, cell-based; details: Homo sapiens
Outline: (§3)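 MTT cell-growth assay in human cell lines: cells harvested and seeded at 1000 cells/well in 96-well plates. Compound added after 24 h, then cultures incubated a further 6 days at 37 °C. Growth measured with and without agent.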

U-251 = test: Evaluated for the inhibitory concentration required to cause growth inhibition of U251 cell line of central nervous system (CNS) using the MTT Cytotoxicity Assay; type: functional, cell-based; details: Homo sapiens; outline: as §3
RPMI-7951 = test: Evaluated for the inhibitory concentration required to cause growth inhibition of RPMI7951 melanoma cell line using the MTT Cytotoxicity Assay; type: functional, cell-based; details: Homo sapiens; outline: as §1
SK-MEL-5 = test: Evaluated for the inhibitory concentration required to cause growth inhibition of SK-MEL-5 melanoma cell line using the MTT Cytotoxicity Assay; type: functional, cell-based; details: Homo sapiens; outline: as §1
A549 [5] = test: Evaluated for the inhibitory concentration required to cause growth inhibition of A549Rem- cell line of lung using the MTT Cytotoxicity Assay; type: functional, cell-based; details: Homo sapiens; outline: as §1
NCI-H522 (Homo sapiens) = test: Evaluated for the inhibitory concentration required to cause growth inhibition of H522 cell line of lung using the Microculture Tetrazolium (MTT) Cytotoxicity Assay
A549 [6] = test: Evaluated for the antineoplastic activity against A549 lung (nonsmall cell) tumor xenograft in nude mice after administering 3 injections (intra peritoneally) at a dose of 200 mg/kg; type: functional, Homo sapiens
Outline: (§4)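 Nude mice bearing human tumor xenografts; compound given intraperitoneally as three injections at 4-day intervals. Antitumor activity expressed as % T/C at each dose level. Performed under the NCI Developmental Therapeutics Program.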

A549 [7] = test: Evaluated for the antineoplastic activity against A549 lung (nonsmall cell) tumor xenograft in nude mice after administering 3 injections (intra peritoneally) at a dose of 100 mg/kg; type: functional, Homo sapiens; outline: as §4
[8] = Evaluated for the antineoplastic activity against LOX amelanotic melanoma tumor xenograft in nude mice after administering 3 injections (intra peritoneally) at a dose of 12.5 mg/kg; type: functional, Homo sapiens; outline: as §4
[9] = Evaluated for the antineoplastic activity against LOX amelanotic melanoma tumor xenograft in nude mice after administering 3 injections (intra peritoneally) at a dose of 25 mg/kg; type: functional, Homo sapiens; outline: as §4
[10] = Evaluated for the antineoplastic activity against LOX amelanotic melanoma tumor xenograft in nude mice after administering 3 injections (intra peritoneally) at a dose of 50 mg/kg; type: functional, Homo sapiens; outline: as §4
[11] = Evaluated for the antineoplastic activity against LX-1 lung (small cell) tumor xenograft in nude mice after administering 3 injections (intra peritoneally) at a dose of 100 mg/kg; type: functional, Homo sapiens; outline: as §4
[12] = Evaluated for the antineoplastic activity against LX-1 lung (small cell) tumor xenograft in nude mice after administering 3 injections (intra peritoneally) at a dose of 25 mg/kg; type: functional, Homo sapiens; outline: as §4
[13] = Evaluated for the antineoplastic activity against LX-1 lung (small cell) tumor xenograft in nude mice after administering 3 injections (intra peritoneally) at a dose of 50 mg/kg; type: functional, Homo sapiens; outline: as §4
[14] = Evaluated for the antineoplastic activity against LOX amelanotic melanoma tumor xenograft in nude mice after administering 3 injections (intra peritoneally) at a dose of 100 mg/kg; type: functional, Homo sapiens; outline: as §4
L1210 [15] = test: Evaluated for the antineoplastic activity against L1210 leukemia tumor xenograft in nude mice after administering 5 injections (intra peritoneally) at a dose of 21.6 mg/kg; type: functional, Mus musculus
Outline: (§5)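 Mice bearing L1210 leukemia dosed intraperitoneally once daily for 5 successive days (five injections). Activity reported as % T/C at each dose. Performed under the NCI Developmental Therapeutics Program.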

[16] = Evaluated for the antineoplastic activity against M5 sarcoma tumor xenograft in nude mice after administering 4 injections (intra peritoneally) at a dose of 12.5 mg/kg; type: functional, Mus musculus
Outline: (§6)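 M5 sarcoma-bearing mice given four intraperitoneal injections at 4-day intervals. Activity reported as % T/C per dose. Performed under the NCI Developmental Therapeutics Program.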

[17] = Evaluated for the antineoplastic activity against M5 sarcoma tumor xenograft in nude mice after administering 4 injections (intra peritoneally) at a dose of 25 mg/kg; type: functional, Mus musculus; outline: as §6
[18] = Evaluated for the antineoplastic activity against M5 sarcoma tumor xenograft in nude mice after administering 4 injections (intra peritoneally) at a dose of 50 mg/kg; type: functional, Mus musculus; outline: as §6
L1210 [19] = test: Evaluated for the antineoplastic activity against L1210 leukemia tumor xenograft in nude mice after administering 5 injections (intra peritoneally) at a dose of 36 mg/kg; type: functional, Mus musculus; outline: as §5
L1210 [20] = test: Evaluated for the antineoplastic activity against L1210 leukemia tumor xenograft in nude mice after administering 5 injections (intra peritoneally) at a dose of 60 mg/kg; type: functional, Mus musculus; outline: as §5
MX1 [21] = test: Evaluated for the antineoplastic activity against MX-1 mammary tumor xenograft in nude mice after administering 3 injections (intra peritoneally) at a dose of 150 mg/kg; type: functional, Homo sapiens; outline: as §4
MX1 [22] = test: Evaluated for the antineoplastic activity against MX-1 mammary tumor xenograft in nude mice after administering 3 injections (intra peritoneally) at a dose of 300 mg/kg; type: functional, Homo sapiens; outline: as §4

SMILES: CC(=O)N(C)/N=N\CCCl
- IC50 (A498): 18 µM
- IC50 (A-427): 12 µM
- IC50 (A704): 26 µM
- IC50 (A673): 35 µM
- IC50 (A 172): 20 µM
- IC50 (CCD 19Lu): 60 µM
- IC50 (DOD-1): 26 µM
- IC50 (NCI-H460): 60 µM
- IC50 (NCI-H358): 60 µM
- IC50 (NCI-H125): 42 µM
- IC50 (NCI-H322M): 32 µM
- IC50 (NCI-H23): 20 µM
- IC50 (LOX IMVI): 8 µM
- IC50 (MCF7): 15 µM
- IC50 [1]: 44 µM
- IC50 (NCI/ADR-RES): 24 µM
- IC50 (Malme-3M): 25 µM
- IC50 (OVCAR-4): 18 µM
- IC50 (OVCAR-3): 25 µM
- T/C (P388 [2]): 157%
- T/C (P388 [3]): 217%
- T/C (P388 [4]): 257%
- IC50 (HOS-TE85): 18 µM
- IC50 (TE-671): 50 µM
- IC50 (WiDr): 15 µM
- IC50 (U-251): 18 µM
- IC50 (RPMI-7951): 17 µM
- IC50 (SK-MEL-5): 15 µM
- IC50 (A549 [5]): 26 µM
- IC50 (NCI-H522 (Homo sapiens)): 18 µM

SMILES: C/N=N\N(C)C(=O)NC
- T/C (A549 [6]): -27%
- T/C (A549 [7]): 8%
- IC50 (A498): 37 µM
- IC50 (A-427): 9 µM
- IC50 (A704): 55 µM
- IC50 (A673): 50 µM
- IC50 (A 172): 24 µM
- IC50 (CCD 19Lu): 70 µM
- IC50 (DOD-1): 38 µM
- IC50 (NCI-H460): 70 µM
- IC50 (NCI-H358): 75 µM
- IC50 (NCI-H125): 50 µM
- IC50 (NCI-H322M): 42 µM
- IC50 (NCI-H23): 22 µM
- T/C [8]: 131%
- T/C [9]: 154%
- T/C [10]: 188%
- T/C [11]: -55%
- T/C [12]: 6%
- T/C [13]: -34%
- IC50 (LOX IMVI): 19 µM
- T/C [14]: 230%
- IC50 (MCF7): 30 µM
- IC50 [1]: 65 µM
- T/C (L1210 [15]): 132%
- T/C [16]: 136%
- T/C [17]: 158%
- T/C [18]: 177%
- T/C (L1210 [19]): 146%
- T/C (L1210 [20]): 186%
- IC50 (NCI/ADR-RES): 35 µM
- T/C (MX1 [21]): 15%
- T/C (MX1 [22]): -13%
- IC50 (Malme-3M): 22 µM
- IC50 (OVCAR-4): 35 µM
- IC50 (OVCAR-3): 40 µM
- IC50 (HOS-TE85): 35 µM
- IC50 (TE-671): 46 µM
- IC50 (WiDr): 30 µM
- IC50 (U-251): 33 µM
- IC50 (RPMI-7951): 37 µM
- IC50 (SK-MEL-5): 20 µM
- IC50 (A549 [5]): 60 µM
- IC50 (NCI-H522 (Homo sapiens)): 24 µM
